Experimental data of several laboratories.
Each line is one published result; the experiments were not run side by side.

| SMILES | test | system | setting | measurement | result |
| --- | --- | --- | --- | --- | --- |
| CCCc1nc2c(C)cc(-c3nc4ccccc4n3C)cc2n1Cc1ccc(-c2ccccc2C(=O)O)cc1 | – | male Sprague-Dawley rat, plasma | oral, 8 mg/kg, single dose | CL/F | 78 mL/min/kg |
| CO[C@H]1C[C@H](O[C@@H]2/C(C)=C/C[C@@H]3C[C@@H](C[C@]4(CC[C@H](C)[C@@H](C5CCCCC5)O4)O3)OC(=O)[C@@H]3C=C(C)/C(=N/O)[C@H]4OC/C(=C\C=C\[C@@H]2C)[C@]43O)O[C@@H](C)[C@@H]1O | haemolysis | human | 50 µM, 3 h | haemolysis | > 18% |
| C[C@H]1Oc2cc(cnc2N)-c2c(nn(C)c2C#N)CN(C)C(=O)c2ccc(F)cc21 | – | male Sprague-Dawley rat, plasma | oral, 50 mg/kg, single dose | CL/F | 16.7 mL/min/kg |
| C[C@]1(O)CCCN(c2nc(Nc3ccc(S(=O)(=O)N[C@@H]4CCN(CC5CCN(c6ccc(C7CCC(=O)NC7=O)cc6F)CC5)C[C@H]4F)cc3F)ncc2C(F)(F)F)C1 (stereo partly shown) | – | rat, plasma | intravenous, 2 mg/kg | clearance | 12 mL/min/kg |
| CC(C)[C@H](N)C(=O)N[C@H](Cc1ccccc1)C(=O)N[C@@H](Cc1ccccc1)C(=O)N[C@H](CCCN)C(=O)N[C@H](C(=O)N[C@H](CCCNC(=N)N)C(=O)O)[C@@H](C)O | haemolysis | human | 100 µM | haemolysis | < 10% |
| C[C@]1(O)CCCN(c2nc(Nc3ccc(S(=O)(=O)N[C@H]4CC[C@H](CN5CCN(c6ccc(C7CCC(=O)NC7=O)cc6F)CC5)CC4)cc3F)ncc2C(F)(F)F)C1 (stereo partly shown) | – | rat, plasma | intravenous, 2 mg/kg | clearance | 12 mL/min/kg |
| CC(C)[C@@H]1NC(=O)[C@@H](CCCNC(=N)N)NC(=O)[C@H]([C@@H](C)O)NC(=O)[C@@H](CCCCN)NC(=O)[C@H](Cc2ccccc2)NC(=O)[C@@H](Cc2ccccc2)NC1=O | haemolysis | human | 100 µM | haemolysis | < 10% |
| CCCCCCCCNC(C)C(O)c1ccc(SC(C)C)cc1 (stereo not shown) | haemolysis | human | 50 µM, 3 h | haemolysis | > 18% |
| CC(C)[C@@H]1NC(=O)[C@@H](CCCNC(=N)N)NC(=O)[C@H]([C@@H](C)O)NC(=O)[C@@H](C)NC(=O)[C@H](Cc2ccccc2)NC(=O)[C@@H](Cc2ccccc2)NC1=O | haemolysis | human | 100 µM | haemolysis | < 10% |
| C[C@]1(O)CCCN(c2nc(Nc3ccc(S(=O)(=O)N[C@H]4CC[C@H](CN5CCN(c6ccc(C7CCC(=O)NC7=O)c(F)c6)CC5)CC4)cc3F)ncc2C(F)(F)F)C1 (stereo partly shown) | – | rat, plasma | intravenous, 2 mg/kg | clearance | 6 mL/min/kg |
